The values below come from ChEMBL document CHEMBL4311941, “Development of Multifunctional Histone Deacetylase 6 Degraders with Potent Antimyeloma Activity” (J Med Chem, 2019).

In experiment [1] the target is T1, Protein cereblon/Protein deacetylase HDAC6 (Homo sapiens, UniProt Q9UBN7+Q96SW2). Description: Protac activity at CRBN/HDAC6 in human MM1S cells assessed as HDAC6 degradation measured after 6 hrs by ELISA. Type of experiment: cell-based. The procedure, abridged:
(§1)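 In-cell ELISA: MM1S cells (5 × 10^4 per well) seeded overnight, treated 6 h (dosed as 5× medium; 0.1 nM–1 μM or 10/100 nM). Fixed in 8% formaldehyde/TBS, permeabilized with 0.1% Triton X, peroxidase quenched with 1% H2O2, blocked in 5% BSA. Anti-HDAC6 rabbit mAb (1:1000, 2 h) then HRP secondary; TMB read as OD450 − OD570. Background wells lacked primary antibody. Signal normalized to Janus Green and to DMSO wells, n = 3. DC50/Dmax from three-parameter fit.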
In general terms: In an ELISA, binding on a coated surface is turned into a signal by an enzyme label.
Target sequence in this assay (Q9UBN7 whole entry): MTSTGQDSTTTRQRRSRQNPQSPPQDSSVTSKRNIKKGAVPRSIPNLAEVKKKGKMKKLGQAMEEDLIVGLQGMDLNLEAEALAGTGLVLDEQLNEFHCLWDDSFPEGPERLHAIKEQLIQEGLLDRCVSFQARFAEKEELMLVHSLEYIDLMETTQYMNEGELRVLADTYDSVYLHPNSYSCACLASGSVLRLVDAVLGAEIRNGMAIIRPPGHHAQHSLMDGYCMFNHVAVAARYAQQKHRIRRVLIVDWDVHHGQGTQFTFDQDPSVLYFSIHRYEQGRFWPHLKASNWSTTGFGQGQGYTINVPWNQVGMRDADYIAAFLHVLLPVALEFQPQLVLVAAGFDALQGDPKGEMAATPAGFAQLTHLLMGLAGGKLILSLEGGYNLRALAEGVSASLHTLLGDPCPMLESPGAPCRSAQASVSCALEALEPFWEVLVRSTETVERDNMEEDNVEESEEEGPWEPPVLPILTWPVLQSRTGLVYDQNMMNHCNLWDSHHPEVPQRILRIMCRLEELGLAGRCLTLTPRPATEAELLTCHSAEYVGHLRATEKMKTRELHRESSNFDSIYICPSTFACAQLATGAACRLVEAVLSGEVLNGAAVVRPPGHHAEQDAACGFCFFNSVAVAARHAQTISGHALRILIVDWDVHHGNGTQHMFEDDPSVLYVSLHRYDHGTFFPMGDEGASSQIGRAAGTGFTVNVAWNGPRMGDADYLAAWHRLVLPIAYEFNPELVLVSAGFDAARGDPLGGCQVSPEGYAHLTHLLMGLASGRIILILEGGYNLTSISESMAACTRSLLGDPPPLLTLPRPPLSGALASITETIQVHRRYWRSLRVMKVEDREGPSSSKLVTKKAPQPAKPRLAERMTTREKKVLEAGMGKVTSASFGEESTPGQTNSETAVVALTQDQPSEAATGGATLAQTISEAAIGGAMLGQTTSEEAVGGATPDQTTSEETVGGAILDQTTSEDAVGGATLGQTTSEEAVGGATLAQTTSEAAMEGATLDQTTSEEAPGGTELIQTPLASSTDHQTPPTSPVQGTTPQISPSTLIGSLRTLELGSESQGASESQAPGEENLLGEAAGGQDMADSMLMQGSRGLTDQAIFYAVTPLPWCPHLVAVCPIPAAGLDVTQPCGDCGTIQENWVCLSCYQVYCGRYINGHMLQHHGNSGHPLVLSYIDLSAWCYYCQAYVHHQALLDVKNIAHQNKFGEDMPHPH
Target sequence in this assay (Q96SW2 whole entry): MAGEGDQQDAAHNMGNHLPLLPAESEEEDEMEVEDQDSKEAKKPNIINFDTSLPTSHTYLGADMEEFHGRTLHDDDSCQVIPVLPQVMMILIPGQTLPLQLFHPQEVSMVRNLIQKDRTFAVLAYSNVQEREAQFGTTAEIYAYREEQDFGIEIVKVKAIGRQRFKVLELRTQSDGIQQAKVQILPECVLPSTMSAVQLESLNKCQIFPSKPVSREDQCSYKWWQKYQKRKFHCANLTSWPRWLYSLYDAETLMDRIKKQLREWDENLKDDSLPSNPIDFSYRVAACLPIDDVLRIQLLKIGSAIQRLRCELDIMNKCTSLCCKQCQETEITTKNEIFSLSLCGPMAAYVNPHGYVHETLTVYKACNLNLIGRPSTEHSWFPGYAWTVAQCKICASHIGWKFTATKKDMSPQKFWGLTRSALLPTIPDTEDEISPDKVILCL

In experiment [2] the target is T1, Protein cereblon/Protein deacetylase HDAC6. Description: Protac activity at CRBN/HDAC6 in human MM1S cells assessed as HDAC6 degradation measured after 6 hrs by ELISA relative to control. Type of experiment: cell-based. The procedure, abridged:
as §1
Target sequence in this assay (Q96SW2 whole entry, looked up): as the sequence (Q96SW2 whole entry) above
Target sequence in this assay (Q9UBN7 whole entry, looked up): as the sequence (Q9UBN7 whole entry) above

For experiment [3] the target is unchanged. Description: Protac activity at CRBN/HDAC6 in human MM1S cells assessed as HDAC6 degradation at 10 to 100 nM measured after 6 hrs by Western blot analysis. Type of experiment: cell-based.
Target sequence in this assay (Q96SW2 whole entry, looked up): as the sequence (Q96SW2 whole entry) above
Target sequence in this assay (Q9UBN7 whole entry, looked up): as the sequence (Q9UBN7 whole entry) above
The target is the same in experiment [4]. Description: Protac activity at CRBN/HDAC6 in human HepG2 cells assessed as HDAC6 degradation up to 1 uM incubated for 6 hrs by Western blot analysis. The class given is cell-based. (In general: Immunoblotting shows a protein as a band on a membrane.)
Target sequence in this assay (Q96SW2 whole entry, looked up): as the sequence (Q96SW2 whole entry) above
Target sequence in this assay (Q9UBN7 whole entry, looked up): as the sequence (Q9UBN7 whole entry) above
In experiment [5] the test system is MM1.S. In words: Antiproliferative activity against human MM1S cells assessed as reduction in cell viability at 1 uM measured after 72 hrs by resazurin dye based assay. The class given is functional. Background: Alamar Blue is a resazurin reagent that responds to reducing activity.
Experiment [6] has as its target T1, Protein cereblon/Protein deacetylase HDAC6. Description: Protac activity at CRBN/HDAC6 in human MM1S cells assessed as HDAC6 degradation at 100 nM measured after 6 hrs by Western blot analysis. Type of experiment: cell-based.
Target sequence in this assay (Q96SW2 whole entry, looked up): as the sequence (Q96SW2 whole entry) above
Target sequence in this assay (Q9UBN7 whole entry, looked up): as the sequence (Q9UBN7 whole entry) above
Experiment [7] relates to MM1.S. In words: Antiproliferative activity against human MM1S cells assessed as reduction in cell viability measured after 72 hrs by resazurin dye based assay. Type of experiment: functional. The procedure, abridged:
(§2)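 MM1S cells seeded at 1 × 10^4 per well, left overnight, then given compound or DMSO vehicle (added as 5× dosing medium) for 72 h at 37 °C, 5% CO2. Resazurin added (10× solution, 1 mg/mL), then incubated overnight at 37 °C. OD read at 570 and 600 nm. Viability is relative to vehicle, n = 3. Curves fitted as [inhibitor] vs response (three parameters); test range 0.3 nM–3 μM.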

Experiment [8] relates to MM1.S. In words: Antiproliferative activity against human MM1S cells assessed as reduction in cell viability measured after 72 hrs by resazurin dye based assay relative to control. The class given is functional. The procedure, abridged: as §2

The structures appear in SMILES notation. Calls of active or inactive are those of the source. The calls are words filed in the database; no cut-off is given here.

A word on the DC50: it is the concentration at which degradation of the target reaches its halfway point. For orientation: EC50 means the concentration giving half of the maximal effect.

Regarding `CCCCN(Cc1ccc(C(=O)NO)cc1)C(=O)Nc1ccc(OCCn2cc(CNc3cccc4c3C(=O)N(C3CCC(=O)NC3=O)C4=O)nn2)cc1` (configuration not stated), the DC50 in experiment [1] was 3.41 nM. The %max in experiment [2] is 88%.

For `CCCCN(Cc1ccc(C(=O)NO)cc1)C(=O)Nc1ccc(OCCn2cc(CCCNc3cccc4c3C(=O)N(C3CCC(=O)NC3=O)C4=O)nn2)cc1` (configuration not stated), the outcome in experiment [3] was Active. Also, the DC50 in experiment [1] worked out at 2.54 nM. For the same compound, in experiment [2], the %max turned out to be 86.3%.

For `CCCCN(Cc1ccc(C(=O)NO)cc1)C(=O)Nc1ccc(OCCCn2cc(CCCNc3ccc4c(c3)C(=O)N(C3CCC(=O)NC3=O)C4=O)nn2)cc1` (configuration not stated), the result in experiment [3] was Active.

Consider `CCCCN(Cc1ccc(C(=O)NO)cc1)C(=O)Nc1ccc(OCCCCn2cc(CNc3ccc4c(c3)C(=O)N(C3CCC(=O)NC3=O)C4=O)nn2)cc1` (configuration not stated), for which the result in experiment [3] and in experiment [4] was Active.

In the case of `CCCCN(Cc1ccc(C(=O)NO)cc1)C(=O)Nc1ccc(OCCCCCn2cc(CNc3cccc4c3C(=O)N(C3CCC(=O)N(C)C3=O)C4=O)nn2)cc1` (configuration not stated), the outcome (in the experiment with MM1.S [5]; in experiment [6]) was inactive.

In the case of `O=C(CCCCCCC(=O)N/N=C/c1ccc(OCCOCCOCCn2cc(CNc3cccc4c3C(=O)N(C3CCC(=O)NC3=O)C4=O)nn2)cc1)NO` (configuration not stated), the result (with MM1.S [5]; in experiment [3]) was Active. In experiment [1], the DC50 turned out to be 9.12 nM. Besides, in experiment [2], the %max worked out at 84.1%.

`Nc1cccc2c1C(=O)N(C1CCC(=O)NC1=O)C2=O` (configuration not stated): the result with MM1.S [5] was Active.

Turning to `CCCCN(Cc1ccc(C(=O)OC)cc1)C(=O)Nc1ccc(OCCCCCn2cc(CNc3cccc4c3C(=O)N(C3CCC(=O)NC3=O)C4=O)nn2)cc1` (configuration not stated), in the experiment with MM1.S [5], the result was Active. Further, the result in experiment [6] was inactive. For the same compound, the EC50 in the experiment on MM1.S [7] was found to be 17.7 nM. In addition, the Imax with MM1.S [8] is 44%.

With `CCCCN(Cc1ccc(C(=O)NO)cc1)C(=O)Nc1ccccc1`, the result in the experiment on MM1.S [5] was inactive.

For `CCCCN(Cc1ccc(C(=O)NO)cc1)C(=O)Nc1ccc(OCCCCCn2cc(CNc3ccc4c(c3)C(=O)N(C3CCC(=O)NC3=O)C4=O)nn2)cc1` (configuration not stated), the outcome in experiment [3] was Active.

Regarding `CCCCN(Cc1ccc(C(=O)NO)cc1)C(=O)Nc1ccc(OCCCCn2cc(CCNc3cccc4c3C(=O)N(C3CCC(=O)NC3=O)C4=O)nn2)cc1` (configuration not stated), the result in experiment [3] was Active.
